Series [1] has as its target Fibroblast growth factor receptor 3 (Homo sapiens, UniProt P22607). As to the kind of experiment: Inhibition of His-tagged cytoplasmic recombinant human FGFR3 (399 to 806 residues) expressed in baculovirus expression system using Tyr 4 peptide as substrate incubated for 1 hr by FRET-based Z'-Lyte assay.
The target of series [2] is Fibroblast growth factor receptor 2 (Homo sapiens, UniProt P21802). Nature of the series: Inhibition of His-tagged cytoplasmic recombinant human FGFR2 (403 to 822 residues) expressed in baculovirus expression system using Tyr 4 peptide as substrate incubated for 1 hr by FRET-based Z'-Lyte assay.
Chain of Fibroblast growth factor receptor 2 (P21802 whole entry, the tested form may be a part): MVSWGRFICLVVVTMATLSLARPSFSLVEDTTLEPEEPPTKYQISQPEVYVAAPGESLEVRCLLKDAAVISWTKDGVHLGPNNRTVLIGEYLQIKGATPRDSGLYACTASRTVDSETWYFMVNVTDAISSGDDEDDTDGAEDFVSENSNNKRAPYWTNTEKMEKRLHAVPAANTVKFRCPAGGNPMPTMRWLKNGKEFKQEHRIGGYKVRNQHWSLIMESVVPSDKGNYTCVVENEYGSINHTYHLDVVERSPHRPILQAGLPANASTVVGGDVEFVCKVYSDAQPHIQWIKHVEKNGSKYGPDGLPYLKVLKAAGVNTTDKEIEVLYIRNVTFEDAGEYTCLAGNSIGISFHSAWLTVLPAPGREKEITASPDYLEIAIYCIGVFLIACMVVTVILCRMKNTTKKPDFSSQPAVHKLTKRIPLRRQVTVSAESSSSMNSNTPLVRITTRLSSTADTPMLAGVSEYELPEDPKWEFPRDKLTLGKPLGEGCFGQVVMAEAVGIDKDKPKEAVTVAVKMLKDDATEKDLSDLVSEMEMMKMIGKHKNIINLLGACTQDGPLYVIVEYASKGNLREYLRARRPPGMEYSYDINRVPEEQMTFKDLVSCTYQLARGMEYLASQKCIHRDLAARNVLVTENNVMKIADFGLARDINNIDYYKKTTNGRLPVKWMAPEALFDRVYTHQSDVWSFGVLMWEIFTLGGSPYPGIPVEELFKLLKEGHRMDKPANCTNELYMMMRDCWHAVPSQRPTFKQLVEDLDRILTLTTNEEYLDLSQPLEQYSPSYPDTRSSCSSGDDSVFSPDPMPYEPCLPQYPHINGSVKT
The target in series [3] is Fibroblast growth factor receptor 1 (Homo sapiens, UniProt P11362). As to the kind of experiment: Inhibition of His-tagged cytoplasmic recombinant human FGFR1 (308 to 731 residues) expressed in baculovirus expression system using Tyr 4 peptide as substrate incubated for 1 hr by FRET-based Z'-Lyte assay.
Chain of Fibroblast growth factor receptor 1 (P11362 whole entry, the tested form may be a part): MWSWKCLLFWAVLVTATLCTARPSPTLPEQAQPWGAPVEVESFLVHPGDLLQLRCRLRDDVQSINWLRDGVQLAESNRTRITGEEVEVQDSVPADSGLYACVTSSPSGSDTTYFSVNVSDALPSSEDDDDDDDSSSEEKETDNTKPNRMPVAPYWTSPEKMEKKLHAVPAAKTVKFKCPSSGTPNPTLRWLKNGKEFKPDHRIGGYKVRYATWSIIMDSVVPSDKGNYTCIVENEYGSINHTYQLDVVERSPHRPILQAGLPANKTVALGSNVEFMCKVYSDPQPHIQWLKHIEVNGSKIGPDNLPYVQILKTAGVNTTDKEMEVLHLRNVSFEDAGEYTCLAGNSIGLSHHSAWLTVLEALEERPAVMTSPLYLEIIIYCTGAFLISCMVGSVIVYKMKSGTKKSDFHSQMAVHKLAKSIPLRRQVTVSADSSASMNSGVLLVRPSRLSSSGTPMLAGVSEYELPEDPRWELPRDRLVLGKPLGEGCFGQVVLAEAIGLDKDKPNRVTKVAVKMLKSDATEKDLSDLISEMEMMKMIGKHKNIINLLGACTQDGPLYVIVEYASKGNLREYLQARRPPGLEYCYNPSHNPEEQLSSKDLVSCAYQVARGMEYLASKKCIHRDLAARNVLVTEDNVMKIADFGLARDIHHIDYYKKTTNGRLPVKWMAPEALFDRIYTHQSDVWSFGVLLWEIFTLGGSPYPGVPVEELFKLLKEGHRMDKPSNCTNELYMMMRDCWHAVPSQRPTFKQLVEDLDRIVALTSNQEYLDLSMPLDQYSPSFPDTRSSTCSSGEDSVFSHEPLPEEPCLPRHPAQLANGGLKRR
The next series has as its system MCF7. Nature of the series: Antiproliferative activity against human MCF7 cells expressing low levels of FGFR4 after 72 hrs by CCK8 assay. The note with it: MCF7, 72 h.
In the next series the test system is MDA-MB-231. Nature of the series: Antiproliferative activity against human MDA-MB-231 cells expressing low levels of FGFR4 after 72 hrs by CCK8 assay. The note with it: MDA-MB-231, 72 h.
Series [4] has as its system MDA-MB-453. As to the kind of experiment: Antiproliferative activity against human MDA-MB-453 cells harboring FGFR4 Y367C mutant after 72 hrs by CCK8 assay. The note with it: MDA-MB-453, 72 h. A general note: Formazan colour is commonly taken as a measure of viable cells.
Series [5] addresses Calcium/calmodulin-dependent protein kinase type 1D (Homo sapiens) (UniProt Q8IU85). As to the kind of experiment: Inhibition of human CAMK1D at 1 uM after 1 hr by KINOMEscan assay relative to control. The procedure, abridged:
(§1)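 Kinome-wide competition binding screen across 468 kinases, with compound at 1.0 µM.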

Series [6] has as its system MDA-MB-453. Nature of the series: Effect on total ERK1/2 levels in human MDA-MB-453 cells at 3 to 300 nM after 4 hrs by Western blot method. The class given is ADME, cell-based. The note with it: mda-mb-453, 4 h, 0.3 µM. The procedure, abridged: (§2)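 MDA-MB-453 cells (FGFR4 Y367C) were treated with or without compound for 4 h at the indicated concentrations. Cells were then harvested, and total and phosphorylated FGFR4, FRS2, ERK1/2 and Akt were read by Western blot.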
(In general: A western blot detects proteins with antibodies after separation by electrophoresis.)

For series [7], the target named is T1, Fibroblast growth factor receptor 4 (Homo sapiens, UniProt P22455). The following applies: 1 uM.
Series [8] has as its system MDA-MB-453. As to the kind of experiment: Effect on total FRS2 levels in human MDA-MB-453 cells at 3 to 300 nM after 4 hrs by Western blot method. The class given is ADME, cell-based. The note with it: mda-mb-453, 4 h, 0.3 µM. The method in brief:
as §2

Series [9] concerns the target T1, Fibroblast growth factor receptor 4. Nature of the series: Binding affinity to ATP binding site of human FGFR4 after 1 hr by qPCR method. The procedure, abridged: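 The Kd for FGFR4 was measured in an active-site-dependent competition binding assay against the ATP-binding site.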
Target sequence in this assay (P22455 whole entry): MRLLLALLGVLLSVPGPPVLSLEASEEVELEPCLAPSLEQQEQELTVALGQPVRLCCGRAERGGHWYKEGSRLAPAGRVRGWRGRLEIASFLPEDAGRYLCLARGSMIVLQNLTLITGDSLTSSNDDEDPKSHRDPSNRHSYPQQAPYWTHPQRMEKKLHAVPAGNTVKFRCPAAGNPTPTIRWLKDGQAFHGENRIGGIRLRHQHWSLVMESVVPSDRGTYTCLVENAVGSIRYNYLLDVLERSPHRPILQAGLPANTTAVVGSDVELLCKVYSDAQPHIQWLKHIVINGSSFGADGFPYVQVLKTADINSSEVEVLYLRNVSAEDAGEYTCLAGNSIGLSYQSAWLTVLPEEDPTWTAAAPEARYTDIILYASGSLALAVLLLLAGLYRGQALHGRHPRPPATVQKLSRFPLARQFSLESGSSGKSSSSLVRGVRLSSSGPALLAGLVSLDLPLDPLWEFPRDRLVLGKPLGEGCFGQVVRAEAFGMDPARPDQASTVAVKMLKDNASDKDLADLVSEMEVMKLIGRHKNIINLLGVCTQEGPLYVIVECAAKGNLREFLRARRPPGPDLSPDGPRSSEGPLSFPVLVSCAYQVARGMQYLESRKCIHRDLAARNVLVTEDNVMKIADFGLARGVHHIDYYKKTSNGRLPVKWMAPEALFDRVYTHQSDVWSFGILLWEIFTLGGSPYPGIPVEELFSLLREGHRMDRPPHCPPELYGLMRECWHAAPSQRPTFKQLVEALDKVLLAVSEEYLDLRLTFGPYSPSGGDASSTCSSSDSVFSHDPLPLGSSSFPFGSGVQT
Background: Real-time PCR tracks product formation cycle by cycle.

Series [10] deals with SRSF protein kinase 3 (Homo sapiens) (UniProt Q9UPE1). As to the kind of experiment: Inhibition of human SRSF protein kinase 3 at 1 uM after 1 hr by KINOMEscan assay relative to control. The procedure, abridged:
as §1

For series [11], the system named is MDA-MB-453. Nature of the series: Effect on total AKT levels in human MDA-MB-453 cells at 3 to 300 nM after 4 hrs by Western blot method. The following applies: mda-mb-453, 4 h, 0.3 µM. The series is classed as ADME, cell-based. The method in brief:
as §2

In series [12] the target is G protein-coupled receptor kinase 4 (Homo sapiens) (UniProt P32298). Nature of the series: Inhibition of human GRK4 at 1 uM after 1 hr by KINOMEscan assay relative to control. The method in brief: as §1
Chain of G protein-coupled receptor kinase 4 (Homo sapiens) (P32298 whole entry, looked up): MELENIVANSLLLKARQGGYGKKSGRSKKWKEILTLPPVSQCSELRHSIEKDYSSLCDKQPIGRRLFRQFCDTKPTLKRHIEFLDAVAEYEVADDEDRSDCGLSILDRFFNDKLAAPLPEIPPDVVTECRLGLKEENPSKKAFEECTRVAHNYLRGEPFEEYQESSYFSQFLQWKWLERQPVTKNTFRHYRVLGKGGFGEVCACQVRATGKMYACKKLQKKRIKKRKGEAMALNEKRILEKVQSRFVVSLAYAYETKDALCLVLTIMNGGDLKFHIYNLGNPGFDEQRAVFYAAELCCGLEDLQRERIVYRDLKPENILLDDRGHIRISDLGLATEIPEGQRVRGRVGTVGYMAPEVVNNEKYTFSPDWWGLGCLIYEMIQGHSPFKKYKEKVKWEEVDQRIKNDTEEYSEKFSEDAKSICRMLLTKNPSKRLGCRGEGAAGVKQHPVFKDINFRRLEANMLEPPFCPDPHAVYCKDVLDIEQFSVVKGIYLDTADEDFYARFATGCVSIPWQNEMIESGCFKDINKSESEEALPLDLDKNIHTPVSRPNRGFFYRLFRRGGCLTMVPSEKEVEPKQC
Series [13] deals with MDA-MB-453. As to the kind of experiment: Induction of apoptosis in human MDA-MB-453 cells after 48 hrs by annexin V/[…] staining-based flow cytometric method. The series is classed as functional, cell-based.
Series [14] concerns the target T1, Fibroblast growth factor receptor 4. As to the kind of experiment: Inhibition of His-tagged cytoplasmic recombinant human FGFR4 ([…] residues) expressed in baculovirus expression system using Tyr 4 peptide as substrate incubated for 1 hr by FRET-based Z'-Lyte assay.
Target sequence in this assay (P22455 whole entry): as the sequence (P22455 whole entry) above

Chain of Fibroblast growth factor receptor 3 (P22607 whole entry, the tested form may be a part): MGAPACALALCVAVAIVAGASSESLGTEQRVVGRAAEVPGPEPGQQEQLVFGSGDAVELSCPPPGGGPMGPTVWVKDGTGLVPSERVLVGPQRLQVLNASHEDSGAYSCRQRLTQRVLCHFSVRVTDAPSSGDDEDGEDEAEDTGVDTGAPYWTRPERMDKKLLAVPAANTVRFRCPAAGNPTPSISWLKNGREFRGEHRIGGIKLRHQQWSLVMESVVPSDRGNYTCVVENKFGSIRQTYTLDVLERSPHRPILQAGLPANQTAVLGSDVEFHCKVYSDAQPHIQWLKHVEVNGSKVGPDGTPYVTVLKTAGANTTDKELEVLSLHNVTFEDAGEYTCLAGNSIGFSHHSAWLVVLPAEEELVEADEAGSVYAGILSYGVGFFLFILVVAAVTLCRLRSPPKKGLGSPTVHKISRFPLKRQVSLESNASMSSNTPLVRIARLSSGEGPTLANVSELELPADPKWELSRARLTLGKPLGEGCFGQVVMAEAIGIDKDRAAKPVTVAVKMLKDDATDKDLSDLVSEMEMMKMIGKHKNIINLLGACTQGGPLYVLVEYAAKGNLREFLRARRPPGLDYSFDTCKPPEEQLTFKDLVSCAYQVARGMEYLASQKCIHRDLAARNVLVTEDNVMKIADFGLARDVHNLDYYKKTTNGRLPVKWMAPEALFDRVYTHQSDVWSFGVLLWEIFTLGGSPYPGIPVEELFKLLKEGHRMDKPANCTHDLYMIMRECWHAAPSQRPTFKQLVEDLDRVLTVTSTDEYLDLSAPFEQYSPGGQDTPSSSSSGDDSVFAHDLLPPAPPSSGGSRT
Chain of SRSF protein kinase 3 (Homo sapiens) (Q9UPE1 whole entry): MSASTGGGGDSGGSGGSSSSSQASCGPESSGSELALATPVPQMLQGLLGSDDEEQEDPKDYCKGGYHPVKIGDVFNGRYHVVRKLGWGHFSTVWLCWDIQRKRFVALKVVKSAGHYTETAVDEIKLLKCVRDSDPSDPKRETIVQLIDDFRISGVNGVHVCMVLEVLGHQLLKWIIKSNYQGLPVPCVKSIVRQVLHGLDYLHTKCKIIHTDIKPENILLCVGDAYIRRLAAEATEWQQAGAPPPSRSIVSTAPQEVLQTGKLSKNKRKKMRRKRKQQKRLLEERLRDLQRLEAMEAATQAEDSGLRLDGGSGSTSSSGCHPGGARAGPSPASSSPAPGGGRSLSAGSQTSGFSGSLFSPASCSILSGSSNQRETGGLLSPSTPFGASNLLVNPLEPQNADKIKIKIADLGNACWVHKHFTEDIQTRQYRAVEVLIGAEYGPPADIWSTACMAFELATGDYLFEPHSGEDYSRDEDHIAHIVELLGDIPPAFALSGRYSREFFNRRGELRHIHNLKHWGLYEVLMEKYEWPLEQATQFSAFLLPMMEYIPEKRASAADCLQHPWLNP
Chain of Calcium/calmodulin-dependent protein kinase type 1D (Homo sapiens) (Q8IU85 whole entry, looked up): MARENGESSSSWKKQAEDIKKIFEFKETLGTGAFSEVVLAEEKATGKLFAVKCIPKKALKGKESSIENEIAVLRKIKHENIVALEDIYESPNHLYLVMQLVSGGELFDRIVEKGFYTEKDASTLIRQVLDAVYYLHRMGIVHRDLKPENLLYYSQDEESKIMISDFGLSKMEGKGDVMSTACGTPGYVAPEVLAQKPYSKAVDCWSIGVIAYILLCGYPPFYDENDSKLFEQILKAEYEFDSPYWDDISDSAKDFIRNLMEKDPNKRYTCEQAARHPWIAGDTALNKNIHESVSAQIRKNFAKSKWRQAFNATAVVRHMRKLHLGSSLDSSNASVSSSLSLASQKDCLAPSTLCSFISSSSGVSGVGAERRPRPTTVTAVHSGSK

Take `C=CC(=O)Nc1cccc(CC)c1Nc1ncc(OCc2c(Cl)c(OC)cc(OC)c2Cl)cn1`: the IC50 in series [1] and in series [2] was above 10 µM in each case.
Turning to `C=CC(=O)Nc1cccc(OC(C)C)c1Nc1ncc(OCc2c(Cl)c(OC)cc(OC)c2Cl)cn1`, the IC50 in series [1], in [2] and in series [3] was above 10 µM throughout.
As for `C=CC(=O)Nc1cccc(Cl)c1Nc1ncc(OCc2cc(OC)cc(OC)c2)cn1`, the IC50 in series [1] and in [2] was above 10 µM each time.
Take `C=CC(=O)Nc1cccc(Cl)c1Nc1ncc(OCc2cccc(OC)c2)cn1`: the IC50 in series [1], in [2] and in [3] was above 10 µM each time.
As to `C=CC(=O)Nc1cccc(OCC)c1Nc1ncc(OCc2c(Cl)c(OC)cc(OC)c2Cl)cn1`, the IC50 in series [1], in series [2] and in series [3] was above 10 µM in each case.
As for `C=CC(=O)Nc1cccc(Cl)c1Nc1ncc(OCc2c(Cl)c(OC)cc(OC)c2Cl)cn1`, the IC50 (as a rule, the concentration at which inhibition is half-maximal) in the series with MCF7 is above 10 µM; with MDA-MB-231 it was above 10 µM; in series [1], above 10 µM; in series [2], above 10 µM; in the series on MDA-MB-453 [4], 0.65 µM.
In the case of `C=CC(=O)Nc1cccc(Cl)c1Nc1ncc(OC(C)c2c(Cl)c(OC)cc(OC)c2Cl)cn1` (stereo not given), the IC50 in series [1] and in series [2] was above 10 µM in each case.
As to `C=CC(=O)Nc1cc(Cl)cc(Cl)c1Nc1ncc(OCc2c(Cl)c(OC)cc(OC)c2Cl)cn1`, the IC50 in the series on MCF7 is above 10 µM; in the series on MDA-MB-231, above 10 µM; in series [1], above 10 µM; in series [2], above 10 µM; with MDA-MB-453 [4], 0.87 µM.
As for `C=CC(=O)Nc1cc(F)cc(Cl)c1Nc1ncc(OCc2c(Cl)c(OC)cc(OC)c2Cl)cn1`, the IC50 is above 10 µM in the series with MCF7; above 10 µM in the series with MDA-MB-231; above 10 µM in [1]; above 10 µM in series [2]; above 10 µM in series [3]; 0.38 µM in the series on MDA-MB-453 [4]. The IC50 in series [14] is 0.0026 µM. In addition, the inhibition – broadly, the percentage by which the read-out fell short of the control – in series [5] was determined as 94.7%; in series [7] it was 99.5%; in series [10], 88%; in series [12], 92.8%. The Activity entry in the series on MDA-MB-453 [6] was “Non-Toxic”; in the series with MDA-MB-453 [8], “Non-Toxic”; in the series on MDA-MB-453 [11], “Non-Toxic”; with MDA-MB-453 [13], “Dose-dependent effect”. Besides, the affinity in [9], expressed as Kd, was 0.0033 µM.
Turning to `C=CC(=O)Nc1ccccc1Nc1ncc(OCc2c(Cl)c(OC)cc(OC)c2Cl)cn1`, the IC50 in series [1] stood at 1.2 µM; in [2] it was 0.312 µM.
As to `C=CC(=O)Nc1cccc(Cl)c1Nc1ncc(OCc2ccccc2Cl)cn1`, the IC50 in [1], in series [2] and in [3] was above 10 µM in each case.
For `C=CC(=O)Nc1cccc(Cl)c1Nc1ncc(OCc2cc(OC)ccc2Cl)cn1`, the IC50 in series [1] and in series [2] was above 10 µM each time.
Take `C=CC(=O)Nc1cccc(Cl)c1Nc1ncc(OCc2c(Cl)ccc(OC)c2Cl)cn1`: the IC50 in series [1] and in series [2] was above 10 µM each time.
In the case of `C=CC(=O)Nc1cccc(Cl)c1Nc1ncc(OCc2c(Cl)cccc2Cl)cn1`, the IC50 in series [1], in [2] and in series [3] was above 10 µM throughout.
On to `CCC(=O)Nc1cccc(Cl)c1Nc1ncc(OCc2c(Cl)c(OC)cc(OC)c2Cl)cn1`, for which the IC50 in series [1], in [2] and in series [14] was above 10 µM throughout.
Regarding `C=CC(=O)Nc1cccc(F)c1Nc1ncc(OCc2c(Cl)c(OC)cc(OC)c2Cl)cn1`, the figures for the IC50 in series [1] and in [2] were 4.3 µM and 0.397 µM, respectively.
Turning to `C=CC(=O)Nc1cccc(C)c1Nc1ncc(NCc2c(Cl)c(OC)cc(OC)c2Cl)cn1`, the half-inhibitory concentration (IC50) in [1] and in series [2] was above 10 µM each time.
Take `C=CC(=O)Nc1cccc(Cl)c1Nc1ncc(OCc2cc(OC)cc(OC)c2Cl)cn1`: the IC50 in series [1] and in series [2] was above 10 µM each time.
In the case of `C=CC(=O)Nc1cc(C(F)(F)F)cc(Cl)c1Nc1ncc(OCc2c(Cl)c(OC)cc(OC)c2Cl)cn1`, the IC50 in series [1], in series [2] and in [3] was above 10 µM in each case.
For `C=CC(=O)Nc1cccc(C)c1Nc1ncc2cc(-c3c(Cl)c(OC)cc(OC)c3Cl)ccc2n1`, the IC50 with MCF7 was determined as 2.34 µM; with MDA-MB-231 it was 3.76 µM; in series [1], 0.244 µM; in series [3], 0.24 µM; in the series with MDA-MB-453 [4], 0.32 µM.
Regarding `C=CC(=O)Nc1cccc(C)c1Nc1ncc(OCc2c(Cl)c(OC)cc(OC)c2Cl)cn1`, the IC50 in the series on MCF7 was above 10 µM; in the series with MDA-MB-231 it was above 10 µM; with MDA-MB-453 [4], 0.22 µM.
`C=CC(=O)Nc1cccc(Cl)c1Nc1ncc(OCc2cccc(OC)c2Cl)cn1`: the IC50 in [1] and in series [2] was above 10 µM in each case.
As for `C=CC(=O)Nc1cccc(OC)c1Nc1ncc(OCc2c(Cl)c(OC)cc(OC)c2Cl)cn1`, the IC50 with MCF7 was 1.18 µM; in the series with MDA-MB-231, 2.14 µM; in [1], above 10 µM; in series [2], above 10 µM; in the series on MDA-MB-453 [4] it was 0.21 µM.
As for `C=CC(=O)Nc1ccc(C)cc1Nc1ncc(OCc2c(Cl)c(OC)cc(OC)c2Cl)cn1`, the IC50 in [1] and in [2] was above 10 µM in each case.
With `C=CC(=O)Nc1cccc(C(F)(F)F)c1Nc1ncc(OCc2c(Cl)c(OC)cc(OC)c2Cl)cn1`, the IC50 in series [1], in [2] and in [3] was above 10 µM each time.
Regarding `C=CC(=O)Nc1cc(C)ccc1Nc1ncc(OCc2c(Cl)c(OC)cc(OC)c2Cl)cn1`, the IC50 in series [1] and in series [2] was above 10 µM in each case.
`C=CC(=O)Nc1c(C)cccc1Nc1ncc(OCc2c(Cl)c(OC)cc(OC)c2Cl)cn1`: the IC50 in [1], in series [2] and in [14] was above 10 µM throughout.

The values are drawn from ChEMBL document CHEMBL3997853, “2-Aminopyrimidine Derivatives as New Selective Fibroblast Growth Factor Receptor 4 (FGFR4) Inhibitors” (ACS Med Chem Lett, 2017).
